Test results reported in ChEMBL document CHEMBL4177755, “Combating Drug-Resistant Fungi with Novel Imperfectly Amphipathic Palindromic Peptides” (J Med Chem, 2018).

Legend:
Candida albicans [1] = assay: Fungicidal activity against fluconazole-resistant Candida albicans 56214 after 96 hrs; type: functional; conditions: Candida albicans, 56214, 96 h; read-out: MFC99.9
Summary of the method: (§1)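 After the 48 h, 28 °C broth microdilution in MOPS-buffered RPMI 1640 (inoculum (0.5−1) × 10^3 CFU/mL), 50 μL from each well was plated on YM agar for a further 48 h at 28 °C. MFC is the lowest concentration killing at least 99.9% of cells. Triplicate, three biological replicates.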

Escherichia coli [2] = assay: Bactericidal activity against Escherichia coli 1005; type: functional; conditions: read-out: MBC99.9
Summary of the method: (§2)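 Wells from the 24 h, 37 °C MHB microdilution plates (bacteria at a final (0.5−1) × 10^5 CFU/mL; peptide diluted in 0.2% BSA) were plated on agar and incubated overnight. MBC is the lowest concentration killing >99.9% of cells. Each test was reproduced at least 3 times.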

[3] = test system: Staphylococcus epidermidis; assay: Antibacterial activity against Staphylococcus epidermidis ATCC 12228 after 24 hrs; type: functional; conditions: ATCC 12228, 24 h
Summary of the method: (§3)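 Broth microdilution. Mid-log bacteria in MHB at a final (0.5−1) × 10^5 CFU/mL were mixed with equal volumes of peptide serially diluted in 0.2% BSA. Plates were incubated 24 h at 37 °C and read at A492. MIC is the lowest concentration inhibiting 95% of growth. Each test was repeated at least 3 times.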

Candida albicans [4] = assay: Fungicidal activity against Candida albicans 14936 after 96 hrs; type: functional; conditions: Candida albicans, 14936, 96 h; read-out: MFC99.9; summary of the method: as §1
Candida albicans [5] = assay: Fungicidal activity against fluconazole-resistant Candida albicans 17546 after 96 hrs; type: functional; conditions: Candida albicans, 17546, 96 h; read-out: MFC99.9; summary of the method: as §1
Escherichia coli [6] = assay: Antibacterial activity against Escherichia coli ATCC 25922 after 18 hrs in presence of MgCl2 by broth dilution method; type: functional; conditions: ATCC 25922, 18 h
Escherichia coli [7] = assay: Antibacterial activity against Escherichia coli ATCC 25922 after 24 hrs; type: functional; conditions: ATCC 25922, 24 h; summary of the method: as §3
Staphylococcus aureus [8] = assay: Antibacterial activity against Staphylococcus aureus ATCC 25923 after 24 hrs; type: functional; conditions: ATCC 25923, 24 h
Summary of the method: (§4)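 Modified NCCLS broth microdilution. Mid-log bacteria at (0.5−1) × 10^5 CFU/mL in MHB were mixed 1:1 with peptide serially diluted in 0.2% BSA and incubated 24 h at 37 °C. Absorbance was read at 492 nm; MIC is the lowest concentration inhibiting 95% of growth. At least 3 repeats.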

Candida albicans [9] = assay: Antifungal activity against fluconazole-resistant Candida albicans 56214 after 48 hrs by broth microdilution method; type: functional; conditions: Candida albicans, 56214, 48 h
Summary of the method: (§5)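 Modified CLSI M27-A2 broth microdilution. Yeast at (0.5−1) × 10^3 CFU/mL in MOPS-buffered RPMI 1640 was mixed 1:1 with peptide serially diluted in 0.2% BSA and incubated 48 h at 28 °C. Absorbance was read at 492 nm; MIC is the lowest concentration inhibiting 95% of growth. Triplicate, three biological replicates.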

Escherichia coli [10] = assay: Antibacterial activity against Escherichia coli ATCC 25922 after 18 hrs in presence of NH4Cl by broth dilution method; type: functional; conditions: ATCC 25922, 18 h
Candida albicans [11] = assay: Antifungal activity against Candida albicans cgmcc 2.2086 in presence of KCl by broth dilution method; type: functional
Candida albicans [12] = assay: Antifungal activity against Candida albicans SP3903 after 48 hrs by broth microdilution method; type: functional; conditions: SP3903, 48 h; summary of the method: as §5
Candida albicans [13] = assay: Fungicidal activity against Candida albicans SP3931 after 96 hrs; type: functional; conditions: SP3931, 96 h, read-out: MFC99.9; summary of the method: as §1
Salmonella typhimurium [14] = assay: Antibacterial activity against Salmonella typhimurium ATCC 14028 after 24 hrs; type: functional, Salmonella enterica subsp. enterica serovar Typhimurium; conditions: Salmonella enterica, ATCC 14028, 24 h; summary of the method: as §3
Escherichia coli [15] = assay: Antibacterial activity against Escherichia coli ATCC 25922 after 18 hrs in presence of CaCl2 by broth dilution method; type: functional; conditions: ATCC 25922, 18 h
Escherichia coli [16] = assay: Bactericidal activity against Escherichia coli ATCC 25922; type: functional; conditions: read-out: MBC99.9; summary of the method: as §2
Candida albicans [17] = assay: Antifungal activity against Candida albicans isolated from alveolar fluid after 48 hrs by broth microdilution method; type: functional; summary of the method: as §5
Escherichia coli [18] = assay: Antibacterial activity against Escherichia coli ATCC 25922 after 18 hrs in presence of KCl by broth dilution method; type: functional; conditions: ATCC 25922, 18 h
Staphylococcus aureus [19] = assay: Antibacterial activity against Staphylococcus aureus ATCC 29213 after 24 hrs; type: functional; conditions: ATCC 29213, 24 h; summary of the method: as §4
Candida albicans [20] = assay: Antifungal activity against Candida albicans SP3876 after 48 hrs by broth microdilution method; type: functional; conditions: SP3876, 48 h; summary of the method: as §5
Staphylococcus aureus [21] = assay: Antibacterial activity against methicillin-resistant Staphylococcus aureus ATCC 4330 after 24 hrs; type: functional; conditions: ATCC 4330, 24 h; summary of the method: as §4
Escherichia coli [22] = assay: Antibacterial activity against Escherichia coli ATCC 25922 after 18 hrs in presence of FeCl3 by broth dilution method; type: functional; conditions: ATCC 25922, 18 h
Candida albicans [23] = assay: Antifungal activity against Candida albicans SP3931 after 48 hrs by broth microdilution method; type: functional; conditions: SP3931, 48 h; summary of the method: as §5
Candida parapsilosis = assay: Antifungal activity against Candida parapsilosis cgmcc 2.3989 after 48 hrs by broth microdilution method; type: functional; conditions: Lodderomyces parapsilosis, cgmcc 2.3989, 48 h
Summary of the method: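 Modified CLSI M27-A2 broth microdilution. Yeast were suspended in MOPS-buffered RPMI 1640 at a final (0.5−1) × 10^3 CFU/mL and mixed 1:1 with peptide serially diluted in 0.2% BSA. Plates were incubated 48 h at 28 °C and read at A492. MIC is the lowest concentration giving 95% inhibition. Run in triplicate with three biological replicates.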

[24] = Cytotoxicity against mouse RAW264.7 cells assessed as cell viability at 2 to 64 uM after 24 hrs by MTT assay relative to control; type: cell-based; conditions: read-out: Activity
Summary of the method: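 MTT viability assay. RAW264.7 or HEK293T cells at (1.0−2.0) × 10^5 per well were exposed to a peptide concentration series for 24 h at 37 °C in 5% CO2. MTT was then added at 0.5 mg/mL final for 4 h; formazan was dissolved in DMSO and read at 570 nm. Results average three independent trials.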

Candida albicans [25] = assay: Fungicidal activity against Candida albicans cgmcc 2.2086 after 96 hrs; type: functional; conditions: cgmcc 2.2086, 96 h, read-out: MFC99.9; summary of the method: as §1
Salmonella typhimurium [26] = assay: Bactericidal activity against Salmonella typhimurium ATCC 14028; type: functional, Salmonella enterica subsp. enterica serovar Typhimurium; conditions: Salmonella enterica, read-out: MBC99.9; summary of the method: as §2
Escherichia coli [27] = assay: Antibacterial activity against Escherichia coli ATCC 25922 after 18 hrs in presence of NaCl by broth dilution method; type: functional; conditions: ATCC 25922, 18 h
Candida albicans [28] = assay: Fungicidal activity against fluconazole-resistant Candida albicans 56452 after 96 hrs; type: functional; conditions: Candida albicans, 56452, 96 h; read-out: MFC99.9; summary of the method: as §1
Candida albicans [29] = assay: Antifungal activity against Candida albicans cgmcc 2.2086 in presence of MgCl2 by broth dilution method; type: functional
Candida albicans [30] = assay: Fungicidal activity against Candida albicans 58288 after 96 hrs; type: functional; conditions: Candida albicans, 58288, 96 h; read-out: MFC99.9; summary of the method: as §1
Candida albicans [31] = assay: Antifungal activity against Candida albicans cgmcc 2.2086 in presence of FeCl3 by broth dilution method; type: functional
Candida albicans [32] = assay: Antifungal activity against Candida albicans 14936 after 48 hrs by broth microdilution method; type: functional; conditions: Candida albicans, 14936, 48 h; summary of the method: as §5

## H-RWRWWWRWR-NH2
Candida albicans [1]
  MFC: 8 µM
Escherichia coli [2]
  MBC: 4 µM
[3]
  MIC95: 4 µM
Candida albicans [4]
  MFC: 8 µM
Candida albicans [5]
  MFC: 2 µM
Escherichia coli [6]
  MIC: 2 µM
Escherichia coli [7]
  MIC95: 4 µM
Staphylococcus aureus [8]
  MIC95: 4 µM
Candida albicans [9]
  MIC95: 4 µM
Escherichia coli [10]
  MIC: 4 µM
Candida albicans [11]
  MIC: 16 µM
Candida albicans [12]
  MIC95: 8 µM
Candida albicans [13]
  MFC: 16 µM
Salmonella typhimurium [14]
  MIC95: 4 µM
Escherichia coli [15]
  MIC: 4 µM
Escherichia coli [16]
  MBC: 4 µM
Candida albicans [17]
  MIC95: 8 µM
Escherichia coli [18]
  MIC: 4 µM
Staphylococcus aureus [19]
  MIC95: 4 µM
Candida albicans [20]
  MIC95: 4 µM
Staphylococcus aureus [21]
  MIC95: 2 µM
Escherichia coli [22]
  MIC: 4 µM
Candida albicans [23]
  MIC95: 8 µM
Candida parapsilosis
  MIC95: 16 µM
[24]
  viability at 24 h, up to 64 µM: 70 to 80%
Candida albicans [25]
  MFC: 16 µM
Salmonella typhimurium [26]
  MBC: 4 µM
Escherichia coli [27]
  MIC: 4 µM
Candida albicans [28]
  MFC: 4 µM
Candida albicans [29]
  MIC: 8 µM
Candida albicans [30]
  MFC: 8 µM
Candida albicans [31]
  MIC: 8 µM
Candida albicans [32]
  MIC95: 8 µM
